Compounds with a hit are over-represented: about 0.44% of the library has one in this group of screens.
RAD54 inh: inhibitors of human RAD54 branch migration, primary screen, biochemical, fluorescence, single point | AID 602329, 2012 | DNA repair and recombination protein RAD54-like (Homo sapiens), Q92698 | actives 0.14% (n = 360,000) | inhibition, % at 10.4 µM | RAD54 Holliday junction branch migration, FAM/BHQ fluorescence;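 active means mean normalized replicate activity at least 40 and at least half of replicates scoring 40 or more; inconclusive means only one of the two criteria met; inactive means mean below 40 and under half of replicates reaching 40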;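 further: 0% = median of neutral control wells and 100% = median of positive control wells; inhibitors cause a drop in the FAM fluorescence signal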
PDI inh: inhibitors of human PDI, primary screen, biochemical, turbidity, single point, plate reader; inhibition, % at 10 µM; Protein disulfide-isomerase (Homo sapiens), P07237; PDI insulin aggregation turbidity, A650, 90 min; actives 0.052% (n = 350,000); AID 588391, 2011;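 active means mean inhibition across replicates of 30% or more, whatever share of single replicates reach that level; inconclusive means mean inhibition below 30% while every single replicate reaches 30%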
PglD inh: C. jejuni PglD acetyltransferase inhibitors, primary screen, biochemical, DTNB colorimetric, single point | purified PglD enzyme, DTNB colorimetric CoA detection | inhibition, % at 12.5 µM | actives 0.098% (n = 360,000) | AID 602405, 2012; in the data active means inhibition above about 16%, passing the limit was not always enough; inconclusive means no clear call, values can overlap the other calls
FN deposition inh: inhibitors of fibronectin matrix deposition, primary screen, AH1F cells, Alexa488-fibronectin fluorescence, plate reader; AH1F fibroblasts, overnight; inhibition, % at 12.6 µM; actives 0.086% (n = 350,000); AID 743247, 2014;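 active means mean inhibition across replicates of 30% or more, regardless of how many single replicates reach that level; inconclusive means mean under 30% yet at least half of replicates reach 30%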;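 further: positive control wells lacked labelled fibronectin entirely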
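Material: AH1F fibroblasts assembling fluorescent fibronectin matrix; amount: 10000 AH1F cells/well; medium: DMEM, 2% serum; reagent: Alexa488-fibronectin, 24 nM final in well; dosing: single compound dose, delivered by pin transfer; incubation: 1 h adhesion, overnight exposure; detection: fluorescence after three HBSS washes, excitation 485 nm, emission 525 nm; measure: fibronectin deposition inhibition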
ERp5 block: inhibitors of ERp5-driven insulin aggregation, primary screen, biochemical, turbidity, absorbance 650 nm, single point; 90 min; AID 651711, 2012; inhibition, % at 9.99 µM; Protein disulfide-isomerase A6 (Homo sapiens), Q15084; actives 0.05% (n = 350,000);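 active means mean replicate inhibition above about 25%, with every replicate also reaching it, limit read from the data, passing the limit was not always enough; inconclusive means only one of those two criteria met; inactive means neither criterion met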
Target sequence (Q15084 whole entry, looked up): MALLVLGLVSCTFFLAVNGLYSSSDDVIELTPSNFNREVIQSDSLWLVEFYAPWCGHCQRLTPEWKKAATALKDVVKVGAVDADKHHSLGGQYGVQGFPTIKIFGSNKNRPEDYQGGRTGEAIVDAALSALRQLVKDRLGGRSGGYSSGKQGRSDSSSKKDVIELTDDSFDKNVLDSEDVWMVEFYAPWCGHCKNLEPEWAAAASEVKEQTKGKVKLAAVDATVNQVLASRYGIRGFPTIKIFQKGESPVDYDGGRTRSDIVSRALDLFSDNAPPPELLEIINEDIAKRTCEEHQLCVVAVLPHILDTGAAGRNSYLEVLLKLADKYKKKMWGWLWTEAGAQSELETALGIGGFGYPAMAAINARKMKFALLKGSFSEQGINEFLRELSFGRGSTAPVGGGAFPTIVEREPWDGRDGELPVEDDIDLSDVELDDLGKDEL
S100A4 inh HTS: inhibitors of S100A4-myosin IIA peptide binding, primary screen, biochemical, fluorescence polarization, TAMRA-MyoIIA peptide | Protein S100-A4 (Homo sapiens), P26447 | inhibition, % at 10.7 µM | actives 0.14% (n = 360,000);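 active means mean inhibition of at least 70% across replicates, with every replicate also reaching that level; inconclusive means mean inhibition reaches 70% but some replicates fall short; inactive means mean inhibition below 70%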
Target sequence (P26447 whole entry, looked up): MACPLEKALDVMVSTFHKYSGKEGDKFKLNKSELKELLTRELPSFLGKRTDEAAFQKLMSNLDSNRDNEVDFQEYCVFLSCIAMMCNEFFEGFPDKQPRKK
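Material: S100A4 monomer protein / Buffer or medium: 50 mM HEPES pH 7.2, 10 mM CaCl2, 100 mM KCl / Times: 5 min incubation before reading / Benchmarks: neutral control DMSO, positive control TFP / Reagent: labelled myosin peptide probe, 5 nM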
* marks the source's active call; other numbers are inactive results; ? = inconclusive; nt = no result given; ! = not confirmed by another sample.

SMILES	RAD54 inh	PDI inh	PglD inh	FN deposition inh	ERp5 block	S100A4 inh HTS
CN1C(=CC=C2C=C(I)C(=O)C(I)=C2)C(C)(C)c2ccccc21	-20	-1	1	3	6	-1
O=C(Cc1ccccc1)N1CC(=O)N2[C@H](C1)[C@@H](c1ccc(-c3cccc(F)c3)cc1)[C@@H]2CO	nt	nt	nt	nt	0	5
COc1ccc2ccc3cccc[n+]3c2c1	51*	8	-12	-13	-5	-3
CC(=O)N(C)C[C@H]1Oc2ncccc2C(=O)N(C)C[C@@H]1C	nt	nt	nt	1	nt	nt
C[C@H]1CN([C@@H](C)CO)C(=O)c2cccc(NS(=O)(=O)c3ccccc3)c2O[C@@H]1CN(C)S(=O)(=O)c1ccc(F)cc1	1	nt	1	nt	nt	nt
O=S(=O)(c1ccccc1F)N1CC[C@H]2[C@H](CO)Nc3ccc(-c4cccc(F)c4)cc3[C@H]21	8	nt	4	34*	-2	-10
COc1ccc(CN(C)C[C@H]2Oc3ccc(NC(=O)Nc4c(C)noc4C)cc3C(=O)N([C@@H](C)CO)C[C@@H]2C)cc1	15	nt	-3	-4	0	-7
C[C@@H]1CN([C@H](C)CO)S(=O)(=O)c2ccc(C#CC3CCCC3)cc2O[C@H]1CN(C)Cc1cccnc1	-5	nt	-2	-13	4	6
CO[C@H]1CN(C)C(=O)c2ccc(NC(=O)NC(C)C)cc2OC[C@@H](C)N(C(=O)NC(C)C)C[C@H]1C	-6	nt	-1	-2	3	89*
CO[C@@H]1CN(C)C(=O)c2ccc(NC(C)=O)cc2OC[C@H](C)N(Cc2ccncc2)C[C@H]1C	0	nt	2	-4	12	-5
COc1ccc(-c2nnc(-c3cc4ccccc4oc3=O)o2)cc1	-5	2	2	-3	nt	nt
CC[N+]1=C(C)C(C)(C)c2cc(C)ccc21	-51	8	0	-39	4	182*
O=C(C[C@@H]1C[C@@H]2c3cc(NC(=O)CC4CC4)ccc3O[C@@H]2[C@H](CO)O1)NCc1ccccc1	-7	nt	0	17	0	10
Cc1cc(Br)cc(Br)c1OCC(=O)NNC(=O)CCC(=O)NCc1ccccc1	-12	-5	5	nt	27*	-3
COc1ccc(Nc2nc(N3CCCC3)nc3ccccc23)c(OC)c1	100*	-2	4	4	nt	nt
COc1ccc(CN(C)C[C@@H]2Oc3ccc(NC(=O)Nc4c(C)noc4C)cc3C(=O)N([C@H](C)CO)C[C@H]2C)cc1	56*	nt	4	-6	1	16
CC(C)CC#Cc1ccc2c(c1)O[C@@H](CN(C)Cc1ccc(C(=O)O)cc1)[C@H](C)CN([C@@H](C)CO)S2(=O)=O	-2	nt	14	-8	-2	0
CCS(=O)(=O)Nc1ccc2c(c1)C(=O)N(C)C[C@@H](OC)[C@@H](C)CN(C(C)=O)[C@H](C)CO2	-2	nt	-1	-2	-1	98*
Cc1noc(C)c1NC(=O)N(C)C[C@H]1Oc2c(NS(=O)(=O)c3ccc(Cl)cc3)cccc2C(=O)N([C@@H](C)CO)C[C@@H]1C	-1	nt	0	-2	25*	3
CCOc1ccccc1NC(=O)c1c(NC(=O)CCC(=O)O)sc2c1CCCCC2	nt	-4	nt	33*	5	-19
Cc1ccc(NC(=O)CSc2nnc(CN3CCOCC3)n2C)cc1C	nt	3	nt	12	nt	nt
COc1cc2c(cc1OC)-c1cc3ccc(OC)c(OC)c3c[n+]1CC2	60*	8	0	1	-2	6
COc1ccc(-c2c(-c3cccc(C)c3)oc3ccc(-c4ccc5c(c4)OCO5)cc23)cn1	6	-24	0	12	nt	nt
CN(C)CC(=O)N[C@@H]1CC[C@@H](CCNC(=O)C2CC2)O[C@@H]1CO	nt	nt	nt	-6	3	-3
CCCCCCCCCCOC(=O)Cn1c(COc2ccc(Cl)cc2)[n+](C)c2ccccc21	57*	-48	-1	11	8	-18
SMILES	RAD54 inh	PDI inh	PglD inh	FN deposition inh	ERp5 block	S100A4 inh HTS
Cc1cc(C)c2c(=O)n3c(nc2c1)C(Cc1ccc(O)cc1)NC(=O)c1cccnc1-3 (stereo unspecified)	-3	44*	-3	1	-2	2
Cc1noc(C)c1NC(=O)N(C)C[C@H]1Oc2ccc(NC(=O)Cc3cn(C)c4ccccc34)cc2C(=O)N([C@H](C)CO)C[C@@H]1C	7	nt	2	nt	-4	-9
CS(=O)(=O)c1ccc(C(=O)OCC(=O)N2CCOCC2)cc1[N+](=O)[O-]	13	5	0	-13	3	18
CC=Cc1ccc2n(c1=O)C[C@@H]1N[C@H]2[C@H](C(=O)NC2CCCCC2)[C@H]1CO (mixture of isomers)	14	nt	9	9	-3	81*
CO[C@@H](CN(C)S(=O)(=O)c1ccc(Cl)cc1)[C@@H](C)CN([C@H](C)CO)S(=O)(=O)c1cccc(Cl)c1	4	nt	0	8	3	1
CC(C)NC(=O)N(C)C[C@@H]1Oc2ncc(-c3cc4ccccc4o3)cc2C(=O)N([C@H](C)CO)C[C@@H]1C	-1	nt	2	18	28*	-5
CCC(=O)N1CCN(c2ccc(NC(=O)c3ccc([N+](=O)[O-])o3)cc2Cl)CC1	nt	1	nt	60*	3	-6
CCS(=O)(=O)Nc1ccc2c(c1)C(=O)N(C)C[C@@H](OC)[C@H](C)CN(Cc1ccccn1)[C@H](C)CO2	1	nt	6	-22	0	-10
CCn1c2ccccc2c2nc3cc(OC)c(OC)cc3nc21	26	6	-1	35*	nt	nt
NC(=NCCCCCCN=C(N)/N=C(\N)Nc1ccc(Cl)cc1)/N=C(\N)Nc1ccc(Cl)cc1	59*!	24	-2	0	6	-5

Bioassay records: PubChem BioAssay, Broad Institute
